Active and inactive are the calls of the source. No cut-off for these calls is given here.
Legend:
Adenosine receptor A2a = Adenosine receptor A2a (Homo sapiens, UniProt P29274); assay: Displacement of [3H]NECA from recombinant human adenosine A2A receptor expressed in CHO cell membranes after 3 hrs
How it was run: (§1)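 Competition binding on CHO membranes stably expressing the human subtype (two-step 1,000 x g then 100,000 x g centrifugation, stored -80°C). Radioligands: 1 nM [3H]CCPA (A1), 10 nM [3H]NECA (A2A), 1 nM [3H]HEMADO (A3). Nonspecific binding: 1 mM theophylline (A1) or 100 µM R-PIA (A2A, A3). Ki from competition curves; geometric means with 95% CI, duplicates, n ≥ 3.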

Adenosine receptor A2b = target: T1, Adenosine receptor A2b (Homo sapiens, UniProt P29275); assay: Agonist activity at recombinant human adenosine A2B receptor expressed in CHO cell membranes assessed as stimulation of adenylyl cyclase activity in presence of […]; assay type: functional, cell-based
T1 sequence (P29275 whole entry): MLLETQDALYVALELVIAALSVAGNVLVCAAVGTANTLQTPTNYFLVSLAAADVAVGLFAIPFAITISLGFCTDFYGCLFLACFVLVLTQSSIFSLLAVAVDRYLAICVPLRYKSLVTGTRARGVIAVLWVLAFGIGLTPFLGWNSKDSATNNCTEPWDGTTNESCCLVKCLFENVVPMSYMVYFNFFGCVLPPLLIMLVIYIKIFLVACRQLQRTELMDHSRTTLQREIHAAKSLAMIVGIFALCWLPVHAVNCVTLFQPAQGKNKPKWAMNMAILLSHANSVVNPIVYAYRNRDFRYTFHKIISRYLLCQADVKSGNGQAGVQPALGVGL
How it was run: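 A2B potency from stimulation of adenylyl cyclase in crude CHO membranes (single high-speed centrifugation, resuspended in 50 mM Tris/HCl pH 7.4, used immediately); EC50 derived. Where only partial agonism was seen, efficacy was compared to 100 µM NECA as full agonist. Geometric means, 95% CI, duplicates, n ≥ 3.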

[1] = target: Adenosine receptors; A1 & A3 (Homo sapiens) (UniProt P30542+P0DMS8); assay: Selectivity ratio of Ki for recombinant human adenosine A3 receptor to Ki for recombinant human adenosine A1 receptor
How it was run: (§2)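 Ratios computed from Ki values obtained by competition binding in human receptor-transfected CHO membranes: [3H]CCPA 1 nM (A1), [3H]NECA 10 nM (A2A), [3H]HEMADO 1 nM (A3).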

Adenosine receptor A1 [2] = target: T2, Adenosine receptor A1 (Homo sapiens, UniProt P30542); assay: Displacement of [3H]CCPA from recombinant human adenosine A1 receptor expressed in CHO cell membranes after 3 hrs; how it was run: as §1
T2 sequence (P30542 whole entry): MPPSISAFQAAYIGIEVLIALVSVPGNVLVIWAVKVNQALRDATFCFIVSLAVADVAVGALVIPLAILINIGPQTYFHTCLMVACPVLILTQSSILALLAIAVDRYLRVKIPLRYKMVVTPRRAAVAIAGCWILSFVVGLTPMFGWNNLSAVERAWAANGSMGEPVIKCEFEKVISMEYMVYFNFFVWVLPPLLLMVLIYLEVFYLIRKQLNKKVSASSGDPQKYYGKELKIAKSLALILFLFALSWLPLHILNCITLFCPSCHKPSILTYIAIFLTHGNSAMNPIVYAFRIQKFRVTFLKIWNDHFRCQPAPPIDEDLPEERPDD

Homo sapiens = species on record: Homo sapiens; assay: Selectivity ratio of Ki for recombinant human adenosine A2A receptor to Ki for recombinant human adenosine A1 receptor; how it was run: as §2
Adenosine receptor A3 [3] = target: T3, Adenosine receptor A3 (Homo sapiens, UniProt P0DMS8); assay: Displacement of [3H]HEMADO from recombinant human adenosine A3 receptor expressed in CHO cell membranes after 3 hrs; how it was run: as §1
T3 sequence (P0DMS8 whole entry): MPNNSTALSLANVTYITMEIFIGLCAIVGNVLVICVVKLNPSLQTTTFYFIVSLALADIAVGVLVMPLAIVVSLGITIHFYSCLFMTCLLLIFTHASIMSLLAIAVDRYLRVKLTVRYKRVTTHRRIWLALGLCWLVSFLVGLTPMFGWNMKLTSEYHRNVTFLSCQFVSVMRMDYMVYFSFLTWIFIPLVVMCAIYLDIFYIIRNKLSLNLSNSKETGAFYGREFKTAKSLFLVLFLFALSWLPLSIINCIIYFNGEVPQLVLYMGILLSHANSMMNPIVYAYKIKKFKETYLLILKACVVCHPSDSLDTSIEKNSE

Adenosine receptor A3 [4] = target: T3, Adenosine receptor A3; assay: Antagonist activity at recombinant human adenosine A3 receptor expressed in CHO cell membranes assessed as inhibition of forskolin-stimulated adenylyl cyclase in presence of […]; assay type: functional, cell-based
How it was run: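 hA3-CHO membranes (one high-speed spin, 50 mM Tris/HCl pH 7.4, used fresh) tested for reversal of NECA-induced inhibition of forskolin-stimulated adenylyl cyclase. NECA served as reference agonist. Points in duplicate, at least 3 independent experiments.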

Adenosine receptor A1 [5] = target: T2, Adenosine receptor A1; assay: Agonist activity at recombinant human adenosine A1 receptor expressed in CHO cell membranes assessed as inhibition of forskolin-stimulated adenylyl cyclase activity in presence of […]
[6] = target: T4, Adenosine receptor A1 (Homo sapiens) (UniProt P30542); assay: Agonist activity at recombinant human adenosine A1 receptor expressed in CHO cell membranes assessed as inhibition of forskolin-stimulated adenylyl cyclase activity in presence of […] relative to CCPA
T4 sequence (whole entry): T2 sequence (P30542 whole entry)

Mus musculus [7] = assay: Antinociceptive activity in ip dosed C57BL/6 mouse assessed as reduction in prolonged phase of tonic pain administered 10 mins prior to formalin challenge measured after 60 mins; assay type: functional, organism-based
How it was run: (§3)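 Adult male C57BL/6 mice (25-30 g), acclimatized 30 min in test chamber. Compound or vehicle (10% DMSO in 0.9% NaCl) given i.p. 10 min before 30 µL 1.25% formalin s.c. into dorsal hind paw; DPCPX 1 mg/kg i.p. where co-given. Blinded observers recorded paw lifting/licking time every 5 min for 60 min; early phase 0-7 min, late phase 15-60 min. 8-10 mice/group, mean ± SEM.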

Mus musculus [8] = assay: Antinociceptive activity in C57BL/6 mouse assessed as reduction in prolonged phase of tonic pain at 2 mg/kg, ip administered 10 mins prior to formalin challenge measured after 60 mins in presence of A1AR antagonist DPCPX; assay type: functional, organism-based; how it was run: as §3
Mus musculus [9] = assay: Antinociceptive activity in C57BL/6 mouse assessed as reduction in early phase of tonic pain at 2 mg/kg, ip administered 10 mins prior to formalin challenge measured after 7 mins; assay type: functional, organism-based; how it was run: as §3
Mus musculus [10] = assay: Antinociceptive activity in C57BL/6 mouse assessed as reduction in early phase of tonic pain at 4 mg/kg, ip administered 10 mins prior to formalin challenge measured after 7 mins; assay type: functional, organism-based; how it was run: as §3
Mus musculus [11] = assay: Antinociceptive activity in C57BL/6 mouse assessed as reduction in prolonged phase of tonic pain at 4 mg/kg, ip administered 10 mins prior to formalin challenge measured after 60 mins; assay type: functional, organism-based; how it was run: as §3
Mus musculus [12] = assay: Antinociceptive activity in C57BL/6 mouse assessed as reduction in early phase of tonic pain at 4 mg/kg, ip administered 10 mins prior to formalin challenge measured after 7 mins in presence of A1AR antagonist DPCPX; assay type: functional, organism-based; how it was run: as §3
Mus musculus [13] = assay: Antinociceptive activity in C57BL/6 mouse assessed as reduction in prolonged phase of tonic pain at 4 mg/kg, ip administered 10 mins prior to formalin challenge measured after 60 mins in presence of A1AR antagonist DPCPX; assay type: functional, organism-based; how it was run: as §3

Adenosine receptor A2a, sequence (P29274 whole entry): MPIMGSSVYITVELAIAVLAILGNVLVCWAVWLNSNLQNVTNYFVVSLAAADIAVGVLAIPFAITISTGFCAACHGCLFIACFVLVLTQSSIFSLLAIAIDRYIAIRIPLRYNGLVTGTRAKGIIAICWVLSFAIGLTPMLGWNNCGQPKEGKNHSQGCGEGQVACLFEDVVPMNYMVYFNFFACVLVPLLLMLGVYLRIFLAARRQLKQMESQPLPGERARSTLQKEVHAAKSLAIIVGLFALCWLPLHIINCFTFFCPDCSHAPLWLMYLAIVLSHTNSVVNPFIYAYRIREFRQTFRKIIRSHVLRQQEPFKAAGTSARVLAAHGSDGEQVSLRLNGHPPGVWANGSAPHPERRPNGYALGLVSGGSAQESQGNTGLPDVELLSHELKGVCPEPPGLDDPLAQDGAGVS

| Compound | Ki (Adenosine receptor A2a) [µM] | EC50 (Adenosine receptor A2b) [µM] | Ratio Ki [1] | Ki (Adenosine receptor A1 [2]) [µM] | Ratio Ki (Homo sapiens) | Ki (Adenosine receptor A3 [3]) [µM] | IC50 (Adenosine receptor A3 [4]) [µM] | EC50 (Adenosine receptor A1 [5]) [µM] | Efficacy [6] [%] | Activity (Mus musculus [7]) | Activity (Mus musculus [8]) | Activity (Mus musculus [9]) | Activity (Mus musculus [10]) | Activity (Mus musculus [11]) | Activity (Mus musculus [12]) | Activity (Mus musculus [13]) |
| --- | --- | --- | --- | --- | --- | --- | --- | --- | --- | --- | --- | --- | --- | --- | --- | --- |
| O[C@@H]1[C@H](O)[C@@H](CCl)O[C@H]1n1cnc2c(Nc3ccc(Cl)cc3F)nc(Cl)nc21 | 1.96 | > 60 | 21 | 0.0112 | 175 | 0.232 | – | – | – | – | – | – | – | – | – | – |
| Cc1cc(C)n(C[C@H]2O[C@@H](n3cnc4c(NC5CCCC5)ncnc43)[C@H](O)[C@@H]2O)n1 | 14.5 | > 60 | 49 | 0.115 | 126 | 5.64 | – | – | – | – | – | – | – | – | – | – |
| Cc1cc(C)n(C[C@H]2O[C@@H](n3cnc4c(NC5CC6CCC5C6)ncnc43)[C@H](O)[C@@H]2O)n1 (mixture of isomers) | 19.6 | > 30 | 213 | 0.0256 | 765 | 5.45 | – | – | – | – | – | – | – | – | – | – |
| O[C@@H]1[C@H](O)[C@@H](CCl)O[C@H]1n1cnc2c(Nc3ccc(Cl)cc3F)ncnc21 | 1.36 | 3.74 | 73 | 0.00187 | 727 | 0.136 | 4.14 | 0.056 | > 90 | – | – | – | – | – | – | – |
| Cc1cc(C)n(C[C@H]2O[C@@H](n3cnc4c(Nc5ccc(Cl)cc5F)nc(Cl)nc43)[C@H](O)[C@@H]2O)n1 | > 100 | > 60 | 1 | 0.139 | > 719 | 0.139 | 0.701 | 5.57 | > 90 | – | – | – | – | – | – | – |
| Cc1cc(C)n(C[C@H]2O[C@@H](n3cnc4c(Nc5ccc(Cl)cc5F)ncnc43)[C@H](O)[C@@H]2O)n1 | 6.83 | > 60 | 17 | 0.158 | 43 | 2.73 | – | – | – | – | – | – | – | – | – | – |
| O[C@@H]1[C@H](O)[C@@H](CCl)O[C@H]1n1cnc2c(N[C@@H]3CCOC3)nc(Cl)nc21 | 8.68 | 20 | 314 | 0.0035 | 2480 | 1.1 | – | 0.0542 | > 90 | Dose-dependent effect | inactive | – | – | – | – | – |
| O[C@@H]1[C@H](O)[C@@H](CCl)O[C@H]1n1cnc2c(N[C@@H]3CCOC3)ncnc21 | 10.4 | 12.8 | 635 | 0.00189 | 5500 | 1.2 | – | 0.14 | > 90 | – | – | Active | Active | Active | inactive | inactive |

Second part, led by results:

| Ki (Adenosine receptor A2a) [µM] | EC50 (Adenosine receptor A2b) [µM] | Ratio Ki [1] | Ki (Adenosine receptor A1 [2]) [µM] | Ratio Ki (Homo sapiens) | Ki (Adenosine receptor A3 [3]) [µM] | IC50 (Adenosine receptor A3 [4]) [µM] | EC50 (Adenosine receptor A1 [5]) [µM] | Efficacy [6] [%] | Compound | Activity (Mus musculus [7]) | Activity (Mus musculus [8]) | Activity (Mus musculus [9]) | Activity (Mus musculus [10]) | Activity (Mus musculus [11]) | Activity (Mus musculus [12]) | Activity (Mus musculus [13]) |
| --- | --- | --- | --- | --- | --- | --- | --- | --- | --- | --- | --- | --- | --- | --- | --- | --- |
| 28.6 | > 60 | 11 | 0.491 | 58 | 5.28 | – | – | – | Cc1cc(C)n(C[C@H]2O[C@@H](n3cnc4c(N[C@@H]5CCOC5)ncnc43)[C@H](O)[C@@H]2O)n1 | – | – | – | – | – | – | – |
| 11.9 | > 60 | 2.3 | 0.438 | 27 | 0.996 | – | – | – | Cc1cc(C)n(C[C@H]2O[C@@H](n3cnc4c(N[C@@H]5CCOC5)nc(Cl)nc43)[C@H](O)[C@@H]2O)n1 | – | – | – | – | – | – | – |
| 9.43 | > 30 | 333 | 0.00435 | 2170 | 1.45 | – | 0.134 | > 90 | Cc1cc(C)n(C[C@H]2O[C@@H](n3cnc4c(NC5CC6CCC5C6)nc(Cl)nc43)[C@H](O)[C@@H]2O)n1 (mixture of isomers) | Dose-dependent effect | – | – | – | – | – | – |
| 10.2 | > 30 | 18 | 0.0186 | 548 | 0.343 | 1.91 | 0.541 | > 90 | Cc1cc(C)n(C[C@H]2O[C@@H](n3cnc4c(NC5CCCC5)nc(Cl)nc43)[C@H](O)[C@@H]2O)n1 | – | – | – | – | – | – | – |
